# Measurements from ChEMBL document CHEMBL3098111, “Discovery of 2,5-diarylnicotinamides as selective orexin-2 receptor antagonists (2-SORAs)” (Bioorg Med Chem Lett, 2013).
# Active and inactive are the calls of the source. No cut-off for these calls is given here.
# Experiments:
# [1] = target: Prostaglandin F2-alpha receptor (Homo sapiens) (UniProt P43088); assay: Inhibition of human prostanoid FP receptor at 10 uM relative to control
# [2] = target: T1, 5-hydroxytryptamine receptor 2B (Homo sapiens, UniProt P41595); assay: Inhibition of human 5-HT2B receptor at 10 uM relative to control
# T1 sequence (P41595 whole entry): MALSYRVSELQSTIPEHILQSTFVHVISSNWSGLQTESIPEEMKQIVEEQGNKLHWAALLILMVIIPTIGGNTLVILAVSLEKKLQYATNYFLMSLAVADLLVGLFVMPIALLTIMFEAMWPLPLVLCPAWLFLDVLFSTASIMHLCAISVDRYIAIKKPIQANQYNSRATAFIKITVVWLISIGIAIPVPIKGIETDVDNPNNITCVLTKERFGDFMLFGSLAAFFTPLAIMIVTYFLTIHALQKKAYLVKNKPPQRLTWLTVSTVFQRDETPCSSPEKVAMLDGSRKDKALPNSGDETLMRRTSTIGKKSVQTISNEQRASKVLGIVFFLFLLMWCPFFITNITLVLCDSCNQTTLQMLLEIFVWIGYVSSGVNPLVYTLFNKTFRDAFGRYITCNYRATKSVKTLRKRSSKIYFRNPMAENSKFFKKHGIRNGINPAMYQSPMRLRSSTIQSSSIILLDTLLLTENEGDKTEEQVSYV
# Caspase-7 (Homo sapiens) = Caspase-7 (Homo sapiens) (UniProt P55210); assay: Inhibition of human caspase 7 at 10 uM relative to control
# Caspase-7 (Homo sapiens), sequence (P55210 24-198 limits assumed): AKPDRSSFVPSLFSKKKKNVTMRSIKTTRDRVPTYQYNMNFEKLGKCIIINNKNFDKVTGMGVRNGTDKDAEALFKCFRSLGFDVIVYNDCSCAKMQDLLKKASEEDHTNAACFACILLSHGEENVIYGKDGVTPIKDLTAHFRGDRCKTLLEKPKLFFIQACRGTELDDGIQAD
# Caspase-7 (Homo sapiens), sequence (P55210 207-303 limits assumed): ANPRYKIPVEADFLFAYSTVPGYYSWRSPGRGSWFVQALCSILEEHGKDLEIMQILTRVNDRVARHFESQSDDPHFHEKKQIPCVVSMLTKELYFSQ
# [3] = target: Substance-P receptor (Homo sapiens) (UniProt P25103); assay: Inhibition of human NK1 receptor at 10 uM relative to control
# [4] = target: Inositol 1,4,5-trisphosphate-gated calcium channel ITPR1 (Rattus norvegicus) (UniProt P29994); assay: Inhibition of rat IP3 receptor at 10 uM relative to control
# Oryctolagus cuniculus = species: Oryctolagus cuniculus; assay: Inhibition of rabbit monoamine transporter at 10 nM relative to control
# [5] = target: 5-hydroxytryptamine receptor 1B (Rattus norvegicus) (UniProt P28564); assay: Inhibition of rat 5-HT1B receptor at 10 uM relative to control
# 5-hydroxytryptamine receptor 1B (Rattus norvegicus), sequence (P28564 whole entry): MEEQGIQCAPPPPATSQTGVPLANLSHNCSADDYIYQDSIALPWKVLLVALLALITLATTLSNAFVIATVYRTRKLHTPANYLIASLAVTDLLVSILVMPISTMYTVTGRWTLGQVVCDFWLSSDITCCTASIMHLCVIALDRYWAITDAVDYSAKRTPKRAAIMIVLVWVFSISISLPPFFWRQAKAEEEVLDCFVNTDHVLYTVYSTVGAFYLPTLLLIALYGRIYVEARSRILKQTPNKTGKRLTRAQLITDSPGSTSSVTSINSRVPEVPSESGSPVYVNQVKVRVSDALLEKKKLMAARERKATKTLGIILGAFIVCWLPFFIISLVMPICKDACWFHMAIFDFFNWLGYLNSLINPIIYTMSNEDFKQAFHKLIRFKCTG
# [6] = target: 5-hydroxytryptamine receptor 1B (Rattus norvegicus) (UniProt P28564); assay: Inhibition of rat 5-HT1B receptor at 10 nM relative to control
# Caspase-6 (Homo sapiens) = Caspase-6 (Homo sapiens) (UniProt P55212); assay: Inhibition of human caspase 6 at 10 uM relative to control
# [7] = target: Calcitonin gene-related peptide type 1 receptor (Homo sapiens) (UniProt Q16602); assay: Inhibition of human CGRP1 at 10 uM relative to control
# Calcitonin gene-related peptide type 1 receptor (Homo sapiens), sequence (Q16602 whole entry): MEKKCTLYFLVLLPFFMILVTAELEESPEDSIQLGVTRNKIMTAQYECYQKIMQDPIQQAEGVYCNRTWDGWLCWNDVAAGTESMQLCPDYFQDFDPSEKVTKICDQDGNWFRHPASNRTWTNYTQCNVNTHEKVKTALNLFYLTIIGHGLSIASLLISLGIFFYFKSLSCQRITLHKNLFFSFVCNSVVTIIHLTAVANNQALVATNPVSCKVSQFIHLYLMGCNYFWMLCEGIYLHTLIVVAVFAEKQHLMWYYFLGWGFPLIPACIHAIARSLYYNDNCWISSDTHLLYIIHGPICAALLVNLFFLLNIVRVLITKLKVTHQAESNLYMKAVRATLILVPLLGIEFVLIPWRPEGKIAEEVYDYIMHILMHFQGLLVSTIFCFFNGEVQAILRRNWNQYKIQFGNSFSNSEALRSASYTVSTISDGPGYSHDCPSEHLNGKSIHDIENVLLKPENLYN
# [8] = target: C-C chemokine receptor type 1 (Homo sapiens) (UniProt P32246); assay: Inhibition of human CCR1 at 10 uM relative to control
# [9] = target: Phosphodiesterase 4 (Homo sapiens) (UniProt P27815+Q08499+Q07343+Q08493); assay: Inhibition of human PDE4 at 100 uM relative to control; format: protein assay
# [10] = target: Small conductance calcium-activated potassium channel (Rattus norvegicus) (UniProt P70604+P70606+P70605); assay: Inhibition of rat potassium channel [SKCA] at 10 uM relative to control; format: protein assay
# Rattus norvegicus [11] = assay: Antiinsomnic activity in rat EEG model assessed as decrease in active wake time at 15 mg/kg, po; format: functional, organism-based; parameters: dose 15 mg/kg
# How it was run: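 Rats with EEG telemetry given 15 mg/kg orally during their active period, vehicle 20% Vitamin E TPGS in water. Sleep architecture (active wake, light sleep, delta and REM sleep) scored from EEG.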
# Caspase-8 (Homo sapiens) = Caspase-8 (Homo sapiens) (UniProt Q14790); assay: Inhibition of human caspase 8 at 10 uM relative to control
# Caspase-8 (Homo sapiens), sequence (Q14790 217-374 limits assumed): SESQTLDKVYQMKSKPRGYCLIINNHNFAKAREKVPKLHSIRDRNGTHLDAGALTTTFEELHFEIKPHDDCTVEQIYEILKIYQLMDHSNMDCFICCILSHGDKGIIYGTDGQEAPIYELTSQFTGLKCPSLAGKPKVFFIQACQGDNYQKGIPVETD
# Caspase-8 (Homo sapiens), sequence (Q14790 385-479 limits assumed): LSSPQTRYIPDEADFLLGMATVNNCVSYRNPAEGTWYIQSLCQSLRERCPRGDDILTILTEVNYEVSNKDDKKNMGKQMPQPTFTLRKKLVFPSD
# [12] = target: C-X-C chemokine receptor type 2 (Homo sapiens) (UniProt P25025); assay: Inhibition of human CXCR2 at 10 uM relative to control
# Mu-type opioid receptor [13] = target: T2, Mu-type opioid receptor (Homo sapiens, UniProt P35372); assay: Inhibition of human mu opioid receptor at 0.1 uM relative to control
# T2 sequence (P35372 whole entry): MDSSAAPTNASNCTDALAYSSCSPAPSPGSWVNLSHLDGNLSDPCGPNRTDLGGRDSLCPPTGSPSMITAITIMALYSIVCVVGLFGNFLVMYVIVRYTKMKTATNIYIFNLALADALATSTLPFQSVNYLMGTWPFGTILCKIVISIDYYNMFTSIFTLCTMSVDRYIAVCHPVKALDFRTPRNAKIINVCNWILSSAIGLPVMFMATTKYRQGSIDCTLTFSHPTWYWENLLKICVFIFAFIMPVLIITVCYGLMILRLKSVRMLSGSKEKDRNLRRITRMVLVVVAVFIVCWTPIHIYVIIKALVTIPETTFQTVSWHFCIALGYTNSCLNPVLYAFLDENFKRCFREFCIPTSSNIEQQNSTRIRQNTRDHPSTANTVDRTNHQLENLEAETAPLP
# [14] = target: Alpha-2B adrenergic receptor (Homo sapiens) (UniProt P18089); assay: Inhibition of human alpha2B adrenergic receptor at 10 uM relative to control
# [15] = target: Vasoactive intestinal polypeptide receptor 1 (Homo sapiens) (UniProt P32241); assay: Inhibition of human VIP1 receptor at 10 uM relative to control
# [16] = target: Prostaglandin D2 receptor (Homo sapiens) (UniProt Q13258); assay: Inhibition of human prostanoid DP receptor at 10 uM relative to control
# Prostaglandin D2 receptor (Homo sapiens), sequence (Q13258 whole entry): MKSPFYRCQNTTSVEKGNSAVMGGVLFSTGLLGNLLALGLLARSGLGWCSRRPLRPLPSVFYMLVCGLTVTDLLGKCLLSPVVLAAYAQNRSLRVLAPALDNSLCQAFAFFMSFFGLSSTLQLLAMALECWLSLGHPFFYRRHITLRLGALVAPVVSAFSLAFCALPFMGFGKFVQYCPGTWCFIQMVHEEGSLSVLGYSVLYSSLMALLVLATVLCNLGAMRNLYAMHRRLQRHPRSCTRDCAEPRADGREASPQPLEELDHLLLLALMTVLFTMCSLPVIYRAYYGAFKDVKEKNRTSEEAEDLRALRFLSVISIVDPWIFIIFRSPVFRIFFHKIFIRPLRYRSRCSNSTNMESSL
# [17] = target: T3, 5-hydroxytryptamine receptor 1A (Homo sapiens) (UniProt P08908); assay: Inhibition of human 5-HT1A receptor at 10 uM relative to control
# T3 sequence (whole entry): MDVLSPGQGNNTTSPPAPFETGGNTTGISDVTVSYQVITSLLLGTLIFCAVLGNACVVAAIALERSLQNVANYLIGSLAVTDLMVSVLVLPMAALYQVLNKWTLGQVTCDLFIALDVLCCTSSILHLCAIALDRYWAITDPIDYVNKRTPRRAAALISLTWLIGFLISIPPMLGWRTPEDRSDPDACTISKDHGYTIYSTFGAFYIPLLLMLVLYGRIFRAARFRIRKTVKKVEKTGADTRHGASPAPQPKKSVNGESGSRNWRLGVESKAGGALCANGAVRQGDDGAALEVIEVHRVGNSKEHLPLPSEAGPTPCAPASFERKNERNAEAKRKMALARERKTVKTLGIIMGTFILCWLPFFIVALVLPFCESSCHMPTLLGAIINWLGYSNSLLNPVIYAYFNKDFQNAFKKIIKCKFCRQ
# [18] = target: 5-hydroxytryptamine receptor 1B (Rattus norvegicus) (UniProt P28564); assay: Inhibition of rat 5-HT1B receptor at 0.1 uM relative to control
# Caspase-1 (Homo sapiens) = Caspase-1 (Homo sapiens) (UniProt P29466); assay: Inhibition of human caspase 1 at 10 uM relative to control
# [19] = target: Prostaglandin E2 receptor EP3 subtype (Homo sapiens) (UniProt P43115); assay: Inhibition of human prostanoid EP3 receptor at 10 uM relative to control
# [20] = target: Neutrophil elastase (Homo sapiens) (UniProt P08246); assay: Inhibition of human neutrophil elastase 2 at 30 uM relative to control
# Gallus gallus = species: Gallus gallus; assay: Inhibition of chicken MT receptor at 10 uM relative to control
# Rattus norvegicus [21] = species: Rattus norvegicus; assay: Inhibition of rat strychnine-sensitive glycine receptor at 10 uM relative to control
# [22] = target: Muscarinic acetylcholine receptor M4 (Homo sapiens) (UniProt P08173); assay: Inhibition of human muscarinic M4 receptor at 10 uM relative to control
# Muscarinic acetylcholine receptor M4 (Homo sapiens), sequence (P08173 whole entry): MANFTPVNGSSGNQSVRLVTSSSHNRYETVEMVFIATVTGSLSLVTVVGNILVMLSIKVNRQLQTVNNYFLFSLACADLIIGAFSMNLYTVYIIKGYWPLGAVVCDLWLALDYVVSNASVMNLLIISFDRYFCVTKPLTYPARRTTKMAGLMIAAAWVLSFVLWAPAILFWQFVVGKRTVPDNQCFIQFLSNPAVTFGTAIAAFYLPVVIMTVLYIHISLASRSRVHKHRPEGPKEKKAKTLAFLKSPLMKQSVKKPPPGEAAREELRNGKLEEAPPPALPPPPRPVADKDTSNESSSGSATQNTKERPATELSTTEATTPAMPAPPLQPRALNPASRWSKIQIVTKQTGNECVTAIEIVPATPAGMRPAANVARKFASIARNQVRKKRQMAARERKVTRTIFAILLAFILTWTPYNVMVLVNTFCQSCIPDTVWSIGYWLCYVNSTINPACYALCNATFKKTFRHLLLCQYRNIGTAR
# [23] = target: Somatostatin receptor type 3 (Homo sapiens) (UniProt P32745); assay: Inhibition of human SST3 receptor at 10 uM relative to control
# [24] = target: Insulin receptor (Rattus norvegicus) (UniProt P15127); assay: Inhibition of rat insulin receptor at 10 uM relative to control
# [25] = target: Beta-1 adrenergic receptor (Homo sapiens) (UniProt P08588); assay: Inhibition of human beta1 adrenergic receptor at 10 uM relative to control
# Beta-1 adrenergic receptor (Homo sapiens), sequence (P08588 whole entry, looked up): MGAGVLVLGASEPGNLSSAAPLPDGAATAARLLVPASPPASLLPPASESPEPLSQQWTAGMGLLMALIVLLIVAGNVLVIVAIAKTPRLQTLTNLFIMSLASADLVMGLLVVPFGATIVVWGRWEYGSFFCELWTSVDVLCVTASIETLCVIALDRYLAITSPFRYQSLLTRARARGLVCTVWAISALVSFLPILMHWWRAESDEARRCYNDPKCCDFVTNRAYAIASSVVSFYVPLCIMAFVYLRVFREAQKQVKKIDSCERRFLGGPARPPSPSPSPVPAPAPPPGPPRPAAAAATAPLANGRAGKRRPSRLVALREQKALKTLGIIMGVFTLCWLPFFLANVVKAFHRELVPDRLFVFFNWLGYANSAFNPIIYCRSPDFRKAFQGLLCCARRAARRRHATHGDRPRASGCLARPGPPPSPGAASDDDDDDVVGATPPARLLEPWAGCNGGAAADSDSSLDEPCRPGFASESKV
# [26] = target: Tyrosine-protein phosphatase non-receptor type 2 (Homo sapiens) (UniProt P17706); assay: Inhibition of human TCPTP at 10 uM relative to control
# [27] = target: Polyunsaturated fatty acid 5-lipoxygenase (Homo sapiens) (UniProt P09917); assay: Inhibition of human 5-lipoxygenase at 10 uM relative to control
# [28] = target: Melanocortin receptor 4 (Homo sapiens) (UniProt P32245); assay: Inhibition of human MC4 receptor at 10 uM relative to control
# Mu-type opioid receptor [29] = target: T2, Mu-type opioid receptor; assay: Inhibition of human mu opioid receptor at 10 uM relative to control
# [30] = target: Epidermal growth factor receptor (Homo sapiens) (UniProt P00533); assay: Inhibition of human EGF receptor at 10 uM relative to control
# Epidermal growth factor receptor (Homo sapiens), sequence (P00533 whole entry): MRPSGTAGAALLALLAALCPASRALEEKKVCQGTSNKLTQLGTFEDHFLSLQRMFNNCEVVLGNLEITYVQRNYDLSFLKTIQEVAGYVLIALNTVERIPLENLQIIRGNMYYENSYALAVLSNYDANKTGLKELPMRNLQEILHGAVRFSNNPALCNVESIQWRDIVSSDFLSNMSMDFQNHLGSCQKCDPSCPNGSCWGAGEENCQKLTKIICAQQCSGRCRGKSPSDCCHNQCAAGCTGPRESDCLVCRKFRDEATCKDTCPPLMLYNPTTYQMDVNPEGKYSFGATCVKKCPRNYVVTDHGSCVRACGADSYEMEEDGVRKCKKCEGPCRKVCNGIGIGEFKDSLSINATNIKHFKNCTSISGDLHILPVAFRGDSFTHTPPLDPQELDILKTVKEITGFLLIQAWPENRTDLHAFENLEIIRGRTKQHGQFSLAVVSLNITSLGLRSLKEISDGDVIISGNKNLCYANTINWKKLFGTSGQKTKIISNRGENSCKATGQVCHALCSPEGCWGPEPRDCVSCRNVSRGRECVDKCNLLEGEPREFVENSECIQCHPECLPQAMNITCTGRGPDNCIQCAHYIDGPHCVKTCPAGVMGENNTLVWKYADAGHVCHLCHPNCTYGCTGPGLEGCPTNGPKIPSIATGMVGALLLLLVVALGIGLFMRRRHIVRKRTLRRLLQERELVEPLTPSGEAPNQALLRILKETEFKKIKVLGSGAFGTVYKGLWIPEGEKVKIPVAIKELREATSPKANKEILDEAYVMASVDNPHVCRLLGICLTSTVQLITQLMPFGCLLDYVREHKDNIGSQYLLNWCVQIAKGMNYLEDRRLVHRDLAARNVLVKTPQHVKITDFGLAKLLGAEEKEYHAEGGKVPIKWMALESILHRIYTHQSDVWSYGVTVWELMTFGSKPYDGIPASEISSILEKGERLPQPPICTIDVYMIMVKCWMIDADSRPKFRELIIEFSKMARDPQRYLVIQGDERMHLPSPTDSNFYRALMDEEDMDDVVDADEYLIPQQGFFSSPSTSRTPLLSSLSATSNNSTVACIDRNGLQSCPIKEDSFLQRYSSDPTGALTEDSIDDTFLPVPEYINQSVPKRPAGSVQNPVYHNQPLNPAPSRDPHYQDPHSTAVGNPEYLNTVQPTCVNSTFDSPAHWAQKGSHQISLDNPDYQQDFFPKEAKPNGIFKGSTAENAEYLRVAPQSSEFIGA
# [31] = target: Alpha-2A adrenergic receptor (Homo sapiens) (UniProt P08913); assay: Inhibition of human alpha2A adrenergic receptor at 10 uM relative to control
# Cavia porcellus = species: Cavia porcellus; assay: Inhibition of guinea pig adenosine transporter at 10 nM relative to control
# [32] = target: T1, 5-hydroxytryptamine receptor 2B; assay: Inhibition of human 5-HT2B receptor at 1 uM relative to control
compound,measurement,setting,value
COc1ccc(CNC(=O)c2cc(-c3cc(Cl)cc(Cl)c3)cnc2-c2cccnc2)cc1OC,inhibition,[1],19%
same,inhibition,[2],84%
same,inhibition,Caspase-7 (Homo sapiens),1%
same,inhibition,[3],26%
same,inhibition,[4],0%
same,inhibition,Oryctolagus cuniculus,2%
same,inhibition,[5],73%
same,inhibition,[6],-4%
same,inhibition,Caspase-6 (Homo sapiens),7%
same,inhibition,[7],-10%
same,inhibition,[8],21%
same,inhibition,[9],5%
same,inhibition,[10],9%
same,Activity,Rattus norvegicus [11],Active
same,inhibition,Caspase-8 (Homo sapiens),-1%
same,inhibition,[12],0%
same,inhibition,Mu-type opioid receptor [13],-3%
same,inhibition,[14],34%
same,inhibition,[15],6%
same,inhibition,[16],16%
same,inhibition,[17],69%
same,inhibition,[18],9%
same,inhibition,Caspase-1 (Homo sapiens),4%
same,inhibition,[19],19%
same,inhibition,[20],-2%
same,inhibition,Gallus gallus,22%
same,inhibition,Rattus norvegicus [21],-5%
same,inhibition,[22],7%
same,inhibition,[23],30%
same,inhibition,[24],-5%
same,inhibition,[25],9%
same,inhibition,[26],4%
same,inhibition,[27],44%
same,inhibition,[28],6%
same,inhibition,Mu-type opioid receptor [29],62%
same,inhibition,[30],10%
same,inhibition,[31],19%
same,inhibition,Cavia porcellus,2%
same,inhibition,[32],52%
